According to ChEMBL document CHEMBL4825692, “Benzofuranyl-2-imidazoles as imidazoline I2 receptor ligands for Alzheimer's disease” (Eur J Med Chem, 2021):
Calls of active or inactive are those of the source. The rule behind the calls is not given here.

How the values were obtained:
Mus musculus [1] = assay: Neuroprotection in naive mouse assessed as reduction in hippocampal FADD protein level at 50 mg/kg, ip by Western blot analysis relative to control; assay type: functional; design: scale not given: the % may be the effect or the level left
Method in brief: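 Adult naive CD-1 mice received one i.p. dose (n = 7) or saline vehicle (2 ml/kg, n = 6) and were killed 1 h later. Hippocampal protein (40 µg) was run on 10% SDS-PAGE, blotted to nitrocellulose and probed with anti-FADD, then ECL. Band IOD densitometry was expressed as % of same-gel vehicle controls, averaged over 2–4 gels per sample.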

Mus musculus [2] = species on record: Mus musculus; assay: Displacement of [3H]2-BFI from imidazoline I2 receptor in Swiss mouse brain cerebral cortex membrane assessed as occupancy at high affinity site measured after 45 mins by liquid scintillation counting spectrometry
[3] = Displacement of [3H]2-BFI from imidazoline I2 receptor low affinity site in Swiss mouse brain cerebral cortex membrane measured after 45 mins by liquid scintillation counting spectrometry
[4] = Solubility of the compound in 99 % PBS buffer solution; assay type: physicochemical
Cytochrome P450 3A4 = Cytochrome P450 3A4 (Homo sapiens, UniProt P08684); assay: Inhibition of CYP3A4 (unknown origin) using as 7-BFC as substrate at 10 uM; assay type: ADME
Method in brief: (§1)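 Recombinant human CYP1A2, CYP2C9, CYP2C19, CYP2D6 and CYP3A4 (7-BFC or DBF as probe) were tested with probe substances and fluorescent detection, with test compound at 10 μM.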

Cytochrome P450 1A2 = target: T1, Cytochrome P450 1A2 (Homo sapiens, UniProt P05177); assay: Inhibition of CYP1A2 (unknown origin) at 10 uM; assay type: ADME; method in brief: as §1
T1 sequence (P05177 whole entry): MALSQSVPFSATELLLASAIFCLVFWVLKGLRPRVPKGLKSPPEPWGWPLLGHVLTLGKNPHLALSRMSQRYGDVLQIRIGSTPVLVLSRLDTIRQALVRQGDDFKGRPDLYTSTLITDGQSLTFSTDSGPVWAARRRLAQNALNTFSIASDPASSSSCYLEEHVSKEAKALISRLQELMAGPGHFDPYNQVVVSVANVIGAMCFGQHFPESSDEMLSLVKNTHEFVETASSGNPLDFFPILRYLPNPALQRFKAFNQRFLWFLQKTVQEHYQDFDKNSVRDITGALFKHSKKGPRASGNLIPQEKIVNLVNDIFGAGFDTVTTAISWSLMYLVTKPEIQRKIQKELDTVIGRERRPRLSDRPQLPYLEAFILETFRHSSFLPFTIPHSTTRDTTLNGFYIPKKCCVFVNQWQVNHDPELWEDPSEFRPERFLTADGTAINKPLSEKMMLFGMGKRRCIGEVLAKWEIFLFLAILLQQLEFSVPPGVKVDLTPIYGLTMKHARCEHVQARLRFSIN

NCI-H460 = assay: Cytotoxicity against human NCI-H460 cells at 100 uM by real time IncuCyte proliferation assay; assay type: cell-based; conditions: nci-h460, 100 µM
Method in brief: (§2)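 Adherent lines (LN-229, Capan-1, HCT-116, NCI-H460) seeded at 500–1500 cells/well and treated after overnight attachment. Suspension lines (HL-60, K-562, Z-138, DND-41) seeded at 2500–5500 cells/well directly with compound. Highest concentration 100 μM; proliferation tracked by real-time IncuCyte imaging over 72 h at 37 °C.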

[5] = Displacement of [3H]clonidine from imidazoline I1 receptor low affinity site in human hypothalamic membranes measured after 30 mins by liquid scintillation counting spectrometry; assay type: cell membranes, Hypothalamus, Membrane
[6] = Hypothermic effect in CD-1 mouse assessed as reduction in body temperature at 50 mg/kg, ip measured up to 3 hrs by rectal thermometric method; assay type: ADME, organism-based; conditions: in vivo
Method in brief: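 Adult male and female CD-1 mice (n = 5 per group) given single i.p. doses (1, 5, 10, 20, 30, 50 mg/kg) or saline vehicle 2 ml/kg. Rectal temperature read with a digital probe before dosing and 1, 2 and 3 h after; change from basal value analysed by repeated measures ANOVA with Sidak's test.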

[7] = Displacement of [3H]2-BFI from imidazoline I2 receptor in post-mortem human brain frontal cortex membrane one site model measured after 45 mins by liquid scintillation counting spectrometry
[8] = Stability in human plasma assessed as compound remaining after 6 hrs; assay type: ADME, cell-free; conditions: read-out: Stabilty
Method in brief: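 Pooled human plasma from healthy donors, sampled at 0, 1, 2 and 6 h, reported as percentage of parent remaining.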

Homo sapiens = species on record: Homo sapiens; assay: Displacement of [3H]2-BFI from imidazoline I2 receptor in post-mortem human brain frontal cortex membrane assessed as occupancy at high affinity site measured after 45 mins by liquid scintillation counting spectrometry
[9] = Terminal half life in CD-1 mouse at 10 mg/kg, po measured after 24 hrs by HPLC/UV-VS analysis; assay type: ADME, organism-based; conditions: in vivo, read-out: beta t1/2 (converted)
Method in brief: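 Male CD1 mice (40–50 g, n = 3–4 per group) received a single 10 mg/kg dose. Plasma was taken at 15, 30, 45 and 60 min and 2, 3, 4, 5, 8 and 24 h. Drug was measured by HPLC-UV at 290 nm against a calibration of 0,025-5 μg/mL. Non-compartmental analysis used the mean curve: t1/2β = ln2/β from least-squares terminal slope; Tmax read directly.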

Cytochrome P450 2D6 = Cytochrome P450 2D6 (Homo sapiens, UniProt P10635); assay: Inhibition of CYP2D6 (unknown origin) at 10 uM; assay type: ADME; method in brief: as §1
[10] = AUC (0 to t) in CD-1 mouse at 10 mg/kg, po measured after 24 hrs by HPLC/UV-VS analysis; assay type: ADME, organism-based; design: route oral, time 24 hrs, dose 10 mg/kg; conditions: in vivo
Method in brief: (§3)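 Male CD1 mice; plasma concentration of drug at 15 min to 24 h after a single oral 10 mg/kg dose, measured by HPLC with UV at 290 nm (calibration 0,025-5 μg/mL, peak area ratio). Non-compartmental analysis of mean concentration–time curves: AUC by trapezoidal rule, Cmax read directly from the mean curve.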

[11] = Cytotoxicity against human DND41 cells at 100 uM by real time IncuCyte proliferation assay; assay type: cell-based; conditions: dnd41, 100 µM; method in brief: as §2
[12] = Microsomal stability in mouse liver microsomes assessed as parent compound remaining after 60 mins; assay type: ADME, Microsome; conditions: read-out: Stabilty
Method in brief: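 Human and mouse microsomes, incubation for 60 min, with percentage of parent compound remaining reported.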

LN-229 = assay: Cytotoxicity against human LN-229 cells at 100 uM by real time IncuCyte proliferation assay; assay type: cell-based; conditions: ln-229, 100 µM; method in brief: as §2
[13] = Acute toxicity in albino mouse assessed as effect on body weight at 100 mg/kg, ip; assay type: organism-based; conditions: in vivo
[14] = AUC (0 to infinity) in CD-1 mouse at 10 mg/kg, po measured after 24 hrs by HPLC/UV-VS analysis; assay type: ADME, organism-based; design: route oral, time 24 hrs, dose 10 mg/kg; conditions: in vivo; method in brief: as §3
Z-138 = assay: Cytotoxicity against human Z138 cells at 100 uM by real time IncuCyte proliferation assay; assay type: cell-based; conditions: z-138, 100 µM; method in brief: as §2
Mus musculus [15] = assay: Antialzheimer activity in 5xFAD transgenic Alzheimer disease mouse model assessed as increase in GPX1 expression at 1 mg/kg/day by Western blot analysis
HCT-116 = assay: Cytotoxicity against human HCT-116 cells at 100 uM by real time IncuCyte proliferation assay; assay type: cell-based; conditions: hct-116, 100 µM; method in brief: as §2

Cytochrome P450 2D6, sequence (P10635 whole entry): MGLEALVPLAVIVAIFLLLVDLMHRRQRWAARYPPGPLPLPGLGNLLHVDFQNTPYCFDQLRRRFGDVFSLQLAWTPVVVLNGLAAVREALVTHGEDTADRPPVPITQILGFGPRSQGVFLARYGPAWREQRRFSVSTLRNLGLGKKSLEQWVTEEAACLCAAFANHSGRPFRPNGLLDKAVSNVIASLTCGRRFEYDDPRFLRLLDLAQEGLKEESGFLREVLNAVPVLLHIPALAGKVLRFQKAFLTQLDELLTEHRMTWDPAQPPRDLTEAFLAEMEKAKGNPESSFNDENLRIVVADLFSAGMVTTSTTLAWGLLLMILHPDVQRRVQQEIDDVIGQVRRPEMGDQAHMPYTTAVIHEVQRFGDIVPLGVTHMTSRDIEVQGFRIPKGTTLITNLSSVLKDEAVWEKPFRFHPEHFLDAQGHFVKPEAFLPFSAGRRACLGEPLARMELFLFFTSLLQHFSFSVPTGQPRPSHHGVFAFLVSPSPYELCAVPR
Cytochrome P450 3A4, sequence (P08684 whole entry): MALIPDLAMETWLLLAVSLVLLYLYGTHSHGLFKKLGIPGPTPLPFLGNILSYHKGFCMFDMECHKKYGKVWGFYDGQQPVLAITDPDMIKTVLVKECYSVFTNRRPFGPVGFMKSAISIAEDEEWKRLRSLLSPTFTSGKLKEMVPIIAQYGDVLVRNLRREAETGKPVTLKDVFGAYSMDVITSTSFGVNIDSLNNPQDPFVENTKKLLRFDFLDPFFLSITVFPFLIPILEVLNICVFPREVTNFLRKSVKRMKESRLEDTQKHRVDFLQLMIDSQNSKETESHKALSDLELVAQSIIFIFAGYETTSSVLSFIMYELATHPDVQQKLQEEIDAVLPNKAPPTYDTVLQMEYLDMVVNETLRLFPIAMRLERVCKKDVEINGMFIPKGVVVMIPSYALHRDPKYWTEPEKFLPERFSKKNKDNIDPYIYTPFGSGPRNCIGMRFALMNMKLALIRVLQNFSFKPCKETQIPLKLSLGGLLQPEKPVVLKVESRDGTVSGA

Cl.c1ccc2oc(-c3ncc[nH]3)cc2c1
Activity (Mus musculus [1]): 34% | Activity (Mus musculus [2]): 41% | pKi [3]: 6 | solubility [4]: 52.5 µM | inhibition (INH) (Cytochrome P450 3A4): Not Active | inhibition (INH) (Cytochrome P450 1A2): Not Active | Activity (NCI-H460): Non-Toxic | Ki [5]: 250 µM | Activity [6]: Toxic | pKi [7]: 6.67 | remaining at 6 h [8]: 57% | Activity (Homo sapiens): 34% | half-life [9]: 6.7 h | inhibition (INH) (Cytochrome P450 2D6): Not Active | AUC(0-t) at 24 h [10]: 2700 ng·h/mL | Activity [11]: Non-Toxic | remaining at 1 h [12]: 36% | Activity (LN-229): Non-Toxic | Activity [13]: Non-Toxic | AUC(0-inf) [14]: 2600 ng·h/mL | Activity (Z-138): Non-Toxic | Activity (Mus musculus [15]): Active | Activity (HCT-116): Non-Toxic
